Experimental findings from PMC12416921 (RSC Medicinal Chemistry, 2025) are described below.

This data set relates to A549 human cancer cell line. Briefly: A549 differential cytotoxicity. The format is cell-based. Particulars: for HCR (hypoxia cytotoxicity ratio): A549, oxic vs anoxic IC50, 4 h incubation then 48 h oxic exposure; for IC50: Homo sapiens. Put shortly: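 A549 cells plated at 6000/well in MEM-alpha with 10% FBS and 0.02 mM 2′-deoxycytidine, attached 2 h. Anoxic arm in a Coy chamber with preconditioned medium and degassed plates; normoxic arm at 95% air/5% CO2. Final 50 μg mL−1 to 5 pg mL−1, duplicate wells. 4 h exposure, then 48 h aerobic without media change.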

[1] abbreviates: A549, read-out: IC50 [anoxic] (μM) ± SEM.
Setting [2] is: A549, read-out: IC50 [oxic] (μM) ± SEM.

Read-outs that look alike come from different tables or passages of the source.

Turning to `COc1cc(C2=CCCCc3c2ccc(OC)c3OCc2ccc([N+](=O)[O-])s2)cc(OC)c1OC` [KGP305 (19), 2-(((3-Methoxy-9-(3,4,5-trimethoxyphenyl)-6,7-dihydro-5H-benzo[7]annulen-4-yl)oxy)methyl)-5-nitrothiophene], the “HCR (hypoxia cytotoxicity ratio)” value was found to be 0.2. Besides, the IC50 under setting [1] is 0.22 ± 0.09 µM. The IC50 under setting [2] is 0.05 ± 0.005 µM.
Taken in the same sequence, the figures for `COc1ccc2c(C(=O)c3cc(OC)c(OC)c(OC)c3)c(-c3ccc(OC)c(OC(C)(C)c4ccc([N+](=O)[O-])s4)c3)[nH]c2c1` [KGP354 (25), (6-Methoxy-2-(4-methoxy-3-((2-(5-nitrothiophen-2-yl)propan-2-yl)oxy)phenyl)-1H-indol-3-yl)(3,4,5-trimethoxyphenyl)methanone] were 79, 0.07 ± 0.02 µM and 5.53 ± 2.22 µM.
Taken in the same sequence, the figures for `COc1cc(C2=CCCc3c2ccc(OC)c3OC(C)c2ccc([N+](=O)[O-])s2)cc(OC)c1OC` (stereo not drawn) [KGP25 (13), 2-(1-((2-Methoxy-5-(3,4,5-trimethoxyphenyl)-7,8-dihydronaphthalen-1-yl)oxy)ethyl)-5-nitrothiophene] were 11.0, 0.25 ± 0.08 µM and 2.74 ± 1.13 µM.
In the case of `COc1cc(C2=CCCc3c2ccc(OC)c3OCc2cnc([N+](=O)[O-])n2C)cc(OC)c1OC` [KGP105 (15), 5-(((2-Methoxy-5-(3,4,5-trimethoxyphenyl)-7,8-dihydronaphthalen-1-yl)oxy)methyl)-1-methyl-2-nitro-1H-imidazole], the “HCR (hypoxia cytotoxicity ratio)” value was determined as 6.2. Besides, the IC50 under setting [1] was 0.04 ± 0.003 µM. The IC50 under setting [2] is 0.25 ± 0.02 µM.
In the case of `Nc1n[n+]([O-])c2ccccc2[n+]1[O-]` [TPZ (1), tirapazamine, reference compound], the “HCR (hypoxia cytotoxicity ratio)” value is 8.9. Further, the IC50 under setting [1] turned out to be 7.1 µM. Under setting [2], the IC50 worked out at 63.5 µM.
Take `COc1cc(C2=CCCCc3c2ccc(OC)c3OCc2cnc([N+](=O)[O-])n2C)cc(OC)c1OC` [KGP293 (21), 5-(((3-Methoxy-9-(3,4,5-trimethoxyphenyl)-6,7-dihydro-5H-benzo[7]annulen-4-yl)oxy)methyl)-1-methyl-2-nitro-1H-imidazole]: the “HCR (hypoxia cytotoxicity ratio)” value came to 9.0. In addition, under setting [1], the IC50 is 0.04 ± 0.005 µM. Moreover, the IC50 under setting [2] stood at 0.36 ± 0.02 µM.
The matching figures for `COc1cc(C2=CCCc3c2ccc(OC)c3OC(C)(C)c2ccc([N+](=O)[O-])s2)cc(OC)c1OC` [KGP66 (14), 2-(2-((2-Methoxy-5-(3,4,5-trimethoxyphenyl)-7,8-dihydronaphthalen-1-yl)oxy)propan-2-yl)-5-nitrothiophene]: 2.6, 0.05 ± 0.01 µM and 0.13 ± 0.06 µM.
Taken in the same sequence, the figures for `COc1ccc2c(C(=O)c3cc(OC)c(OC)c(OC)c3)c(-c3ccc(OC)c(OCc4ccc([N+](=O)[O-])s4)c3)[nH]c2c1` [KGP311 (23), (6-Methoxy-2-(4-methoxy-3-((5-nitrothiophen-2-yl)methoxy)phenyl)-1H-indol-3-yl)(3,4,5-trimethoxyphenyl)methanone] were 79.7, 0.07 ± 0.04 µM and 5.58 ± 3.59 µM.
For the compound `COc1ccc2c(C(=O)c3cc(OC)c(OC)c(OC)c3)c(-c3ccc(OC)c(OC(C)c4ccc([N+](=O)[O-])s4)c3)[nH]c2c1` (stereo not drawn) [KGP343 (24), (6-Methoxy-2-(4-methoxy-3-(1-(5-nitrothiophen-2-yl)ethoxy)phenyl)-1H-indol-3-yl)(3,4,5-trimethoxyphenyl)methanone], the “HCR (hypoxia cytotoxicity ratio)” value worked out at 33.8. For the same compound, the IC50 under setting [1] is 0.12 ± 0.06 µM. Under setting [2], the IC50 amounted to 4.06 ± 1.89 µM.
In the case of `COc1cc(C2=CCCc3c2ccc(OC)c3OCc2ccc([N+](=O)[O-])s2)cc(OC)c1OC` [KGP24 (12), 2-(((2-Methoxy-5-(3,4,5-trimethoxyphenyl)-7,8-dihydronaphthalen-1-yl)oxy)methyl)-5-nitrothiophene], the “HCR (hypoxia cytotoxicity ratio)” value was determined as 1.0. Under setting [1], the IC50 worked out at 0.48 ± 0.04 µM. For the same compound, the IC50 under setting [2] turned out to be 0.46 ± 0.05 µM.
Take `COc1cc(C2=CCCCc3c2ccc(OC)c3OC(C)c2cnc([N+](=O)[O-])n2C)cc(OC)c1OC` (stereo not drawn) [KGP292 (22), 5-(1-((3-Methoxy-9-(3,4,5-trimethoxyphenyl)-6,7-dihydro-5H-benzo[7]annulen-4-yl)oxy)ethyl)-1-methyl-2-nitro-1H-imidazole]: the “HCR (hypoxia cytotoxicity ratio)” value was determined as 4.8. Moreover, under setting [1], the IC50 turned out to be 0.14 ± 0.04 µM. The IC50 under setting [2] was 0.67 ± 0.13 µM.
Taken in the same sequence, the figures for `COc1cc(C2=CCCc3c2ccc(OC)c3OC(C)c2cnc([N+](=O)[O-])n2C)cc(OC)c1OC` (stereo not drawn) [KGP291 (16), 5-(1-((2-Methoxy-5-(3,4,5-trimethoxyphenyl)-7,8-dihydronaphthalen-1-yl)oxy)ethyl)-1-methyl-2-nitro-1H-imidazole] were 7.6, 0.05 ± 0.004 µM and 0.38 ± 0.03 µM.
For `COc1cc(C2=CCCCc3c2ccc(OC)c3OC(C)c2ccc([N+](=O)[O-])s2)cc(OC)c1OC` (stereo not drawn) [KGP304 (20), 2-(1-((3-Methoxy-9-(3,4,5-trimethoxyphenyl)-6,7-dihydro-5H-benzo[7]annulen-4-yl)oxy)ethyl)-5-nitrothiophene], the “HCR (hypoxia cytotoxicity ratio)” value stood at 6.0. The IC50 under setting [1] came to 0.38 ± 0.12 µM. Further, the IC50 under setting [2] was determined as 2.27 ± 1.01 µM.

For orientation: IC50 means the concentration at which inhibition is half-maximal.
